The list is a sample of the results.
HKDC1 activator: increases human hexokinase HKDC1 activity | recombinant HKDC1, G6PDH/diaphorase resazurin fluorescence; hits give low values | Q2TB90 | activity change, negative = activation, % at 20 µM | 340,000 compounds, 0.056% hits;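 active means activation of 40% or more at 20 µM, a change of -40% or lower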
Target sequence (Q2TB90 whole entry, looked up): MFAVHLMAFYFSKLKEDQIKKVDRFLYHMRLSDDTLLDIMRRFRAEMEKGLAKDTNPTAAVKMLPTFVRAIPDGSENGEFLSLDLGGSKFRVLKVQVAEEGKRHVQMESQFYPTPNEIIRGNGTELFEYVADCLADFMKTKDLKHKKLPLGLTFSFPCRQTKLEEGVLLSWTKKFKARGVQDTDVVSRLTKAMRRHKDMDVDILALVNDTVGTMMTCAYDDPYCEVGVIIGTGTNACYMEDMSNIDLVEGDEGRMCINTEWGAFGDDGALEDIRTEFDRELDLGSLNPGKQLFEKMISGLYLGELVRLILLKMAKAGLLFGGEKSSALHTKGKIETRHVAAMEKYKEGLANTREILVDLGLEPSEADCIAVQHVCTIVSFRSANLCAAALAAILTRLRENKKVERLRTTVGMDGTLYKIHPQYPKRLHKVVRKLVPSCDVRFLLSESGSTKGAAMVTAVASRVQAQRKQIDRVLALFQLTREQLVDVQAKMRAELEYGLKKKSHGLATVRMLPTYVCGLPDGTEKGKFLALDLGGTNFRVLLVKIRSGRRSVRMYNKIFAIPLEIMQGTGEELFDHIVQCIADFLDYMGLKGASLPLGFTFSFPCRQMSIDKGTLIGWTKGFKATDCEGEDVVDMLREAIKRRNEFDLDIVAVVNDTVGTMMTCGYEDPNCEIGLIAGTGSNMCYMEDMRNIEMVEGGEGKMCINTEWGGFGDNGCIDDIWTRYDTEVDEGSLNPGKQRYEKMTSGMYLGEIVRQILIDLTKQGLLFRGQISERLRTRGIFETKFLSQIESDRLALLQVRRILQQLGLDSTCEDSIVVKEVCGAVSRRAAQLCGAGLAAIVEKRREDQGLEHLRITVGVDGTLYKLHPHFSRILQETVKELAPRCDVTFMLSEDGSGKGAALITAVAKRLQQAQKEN
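Signal: coupled resazurin-to-resorufin fluorescence, Ex 525/Em 613 nm. Test system: in-house human HKDC1 enzyme, G6PDH and diaphorase coupling enzymes. Quantity: HKDC1 5 µg/mL. Timing: 90 min reaction at room temperature, dark.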
* marks the source's active call; other numbers are inactive results.

SMILES	HKDC1 activator
N#CC1(NC(=O)COC(=O)c2cc(O)c3ccccc3c2O)CCCCC1	50
COC(=O)c1ccc(NCc2c(O)ccc(O)c2Br)cc1Cl	45
COc1ccc(NC(=O)Cc2c[nH]c3ccccc23)cc1S(=O)(=O)N1CCCCC1	49
COC(=O)c1cc(=O)n(Cc2ccc(OC)cc2)c(=NCc2ccc(OC)cc2)s1	-43*
O=C(/C=C/Sc1ccccc1)c1ccccc1	36
O=c1cc(O)c2sc(Nc3ccc(Cl)c(F)c3)nc2[nH]1	39
C=CCn1nc([N+](=O)[O-])nc1Sc1cccc2cccnc12	-47*
Cc1ccc(NC2c3ncccc3C(=O)N2c2ccccc2C)cc1C (configuration not stated)	56
COc1ccc(OC)c(NC(=O)CSc2ccc(-c3ccco3)nn2)c1	43
CC(=O)Nc1ccc(C2=NNC(=Nc3cccc(S(=O)(=O)N(C)C)c3)SC2)cc1	-284*
O=[N+]([O-])c1ccc(Sc2nc3ccccc3o2)c([N+](=O)[O-])c1	35
Cc1ccc(C(=O)/C=C/c2cc(Br)cc(Br)c2O)o1	36
Cc1ccccc1Nc1nc(N)nc(CSc2nnc3sc4ccccc4n23)n1	36
NS(=O)(=O)c1ccc(N=Nc2c(=O)[nH]n3c(=O)c4c([nH]c23)CCCC4)cc1	40
Cc1cccc(/C=C/C(=O)c2ccc([N+](=O)[O-])o2)c1	50
C[n+]1c(-c2ccccc2)cc2c(=Cc3ccccc3)c3ccccc3n21	42
O=C(NC1=C(NC2CCS(=O)(=O)C2)C(=O)c2ccccc2C1=O)c1ccccc1 (configuration not stated)	53
CC1=NOC(=O)/C1=C\c1ccc(-c2cc(Cl)ccc2Cl)o1	57
CCOC(=O)c1ccc(NC(=O)CSc2ccc(-c3ccccn3)nn2)cc1	37
Nc1nc(N2CCN(c3ccccn3)CC2)nc2ccccc12	-58*
COc1ccccc1N(C)S(=O)(=O)c1ccc(Cl)c(C(=O)NCC2(N(C)C)CCCCC2)c1	42
CN1CCN(C2=C(Cl)C(=O)c3ccccc3C2=O)CC1	44
CC(=O)NC1C(=O)N(CCN2CCOCC2)c2ccc(Cl)cc21 (configuration not stated)	82
COC1=CC(=O)C=C(OC)C1=O	66
C=CC(=O)N1C/C(=C/c2ccc(F)cc2)C(=O)/C(=C\c2ccc(F)cc2)C1	36
SMILES	HKDC1 activator
Cc1cccn2c(=O)c3cc(C(N)=S)c(=N)n(CCCN4CCOCC4)c3nc12	-54*
S=C(NCc1ccccn1)NN=Cc1ccccn1	-44*
O=C(COc1ccccc1/C=C\c1[nH]c(=O)[nH]c(=O)c1[N+](=O)[O-])Nc1ccccc1	40
COc1cc(NS(=O)(=O)c2ccc(NC(=O)c3ccc(F)cc3)cc2)ncn1	-59*
NNc1ncnc2sc3c(c12)CCC3	-102*
Cn1c2ccccc2c2ccc3c(c21)C(=O)C=CC3=O	37
Nn1cnnc1N/N=C/c1cc(Br)cc(Br)c1O	-52*
O=C(CN1C(=O)/C(=C2/SC(=S)N(CCS(=O)(=O)O)C2=O)c2ccccc21)Nc1cccc(C(F)(F)F)c1	36
Cc1onc(C(=O)Nc2ccc(OC(F)(F)F)cc2)c1[N+](=O)[O-]	79
O=C(O)c1cc(O)c2c(c1)[C@H]([C@H]1c3cc(C(=O)O)cc(O)c3C(=O)c3c(O[C@@H]4O[C@H](CO)[C@@H](O)[C@H](O)[C@H]4O)cccc31)c1cccc(OC3O[C@H](CO)[C@@H](O)[C@H](O)[C@H]3O)c1C2=O (some centres not stated)	87
COc1ccc(NC(=O)c2cc3ccccc3cc2O)cc1	38
Cc1[nH]c2ccccc2c1C(C#N)(C#N)C1C(=O)c2ccccc2C1=O	57
COc1cc(/C=C2\SC(=O)N(c3ccc(Cl)cc3)C2=O)cc([N+](=O)[O-])c1O	44
Cc1ccc(N=Nc2ccc(O)c3ncccc23)cc1C	-43*
NC1=C(Br)C(=O)c2ncccc2C1=O	38
CCOc1ccc2nc3cc(NCc4ccc(OC)cc4)ccc3c(N)c2c1	36
Cc1ccc(C)c(-n2nnnc2Sc2nnnn2-c2ccccc2)c1	47
O=C(O)c1cccc(-c2ccc(/C=c3/sc4nc5ccccc5n4c3=O)o2)c1	48
Cc1[nH]c2ccccc2c1C1=CC(=O)C=CC1=O	58
O=C(NNC(=O)c1cccnc1)NC1CCCCC1	-60*
COCc1cc(SC2CCCCC2)nc(C)n1	46
CSc1nc(N)nc2c1ncn2CC(=O)N[C@H](C)c1cccc2ccccc12	-55*
CC(=NNC(=S)SCc1ccccc1)c1ccccn1	-47*
Cc1ccc2c(c1C)-c1c(ccc(C)c1C)C(=O)C2=O	38
Cc1ccc(-n2c3nc(=O)[nH]c(=O)c-3cc3cc([N+](=O)[O-])ccc32)cc1	49
SMILES	HKDC1 activator
CCc1nc2c(c(=O)c3ccccc3n2C)c(=O)n1-c1ccc(F)cc1	48
O=C(Nc1ccc(Cl)c(Cl)c1)Nc1nnc(-c2ccncc2)s1	41
COc1ccc(CN2C(=O)c3cccnc3C2O)cc1 (configuration not stated)	41
Cc1cc(C)c(S(=O)(=O)/N=C2/C=C(Sc3ncn[nH]3)C(=O)c3ccccc32)cc1C	64
CCC(Sc1nc(C)cc(C)n1)C(=O)NC1=NN=C(c2ccc(C)cc2)CS1 (configuration not stated)	-149*
Cc1cc(C)cc(-n2c(N)c(C(=O)Nc3c(C)n(C)n(-c4ccccc4)c3=O)c3nc4ccccc4nc32)c1	38
COc1cc(/C=C2/C(=O)NN(c3ccc(Cl)c(Cl)c3)C2=O)cc([N+](=O)[O-])c1O	50
CCc1nn2c(=O)cc(COc3ccc(/C=C4\C(=N)N5N=C(C)SC5=NC4=O)cc3)nc2s1	58
O=C(CSc1nc(-c2ccc(F)cc2)nc2c1Cc1ccccc1O2)Nc1ccc(C(=O)O)cc1	44
CNc1sc(C(=O)c2ccc(F)cc2)c(N)c1-c1nc2ccccc2s1	-45*
CC(C)c1nc2oc3c(=O)[nH]cnc3c2c2c1COC(C)(C)C2	36
CC(=O)n1cc(N(C(=O)CCl)c2ccc([N+](=O)[O-])cc2)c2ccccc21	48
COC(=O)CCC(=O)OC1(C)C(=O)C2=CN(CC3CC3)C(c3ccc(OC)cc3)=CC2=C(Br)C1=O (configuration not stated)	37
COc1cc2c(cc1OC)-c1cc(NCc3ccccn3)nc(=O)n1CC2	59
Cc1cc(C)n(-c2ccc(NC(=O)C3CCN(Cc4cc(C)c(C)o4)CC3)cc2)n1	41
O=C(O)c1ccccc1-c1c2cc(I)c(=O)c(I)c-2oc2c(I)c(O)c(I)cc12	69
O=C1C(Cl)=C(N2CCCCC2)C(=O)C(Cl)=C1c1cnc(N2CCCCC2)s1	70
COc1ccc(NC(=O)CSc2ccc(-c3ccco3)nn2)cc1OC	43
CCOC(=O)c1ccc(NC(=O)CSc2n[nH]c(-c3ccncc3)n2)cc1	40
O=C(Nc1ccc(Nc2ccncc2)cc1)c1ccc(Nc2ccnc3ccc([N+](=O)[O-])cc23)cc1	44
COc1ccc(-c2[nH]c(-c3ccc(SC)cc3)nc2SCC(=O)Nc2nccs2)cc1	-54*
Oc1ccc2ccccc2c1C=Nc1ccccc1Br	38
O=C(Nc1ccc2nc(-c3ccco3)c(-c3ccco3)nc2c1)NC1CC1	50
